Screening results as filed in PubChem BioAssay.
TAAR1 antag: human TAAR1 antagonists, primary screen, Fluo-8 calcium fluorescence, CHO RD-HGA16 cells | inhibition, % at 3 µM | antagonist | 360,000 tested, 1.5% active;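 active means inhibition above a per-plate cutoff, the mean inhibition of test compounds on that plate plus 3 SD, cut at about 49% in these data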;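 further: 0% = DMSO plus EC80 beta-PEA response and 100% = DMSO alone without agonist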
Target sequence (Q96RJ0 whole entry, looked up): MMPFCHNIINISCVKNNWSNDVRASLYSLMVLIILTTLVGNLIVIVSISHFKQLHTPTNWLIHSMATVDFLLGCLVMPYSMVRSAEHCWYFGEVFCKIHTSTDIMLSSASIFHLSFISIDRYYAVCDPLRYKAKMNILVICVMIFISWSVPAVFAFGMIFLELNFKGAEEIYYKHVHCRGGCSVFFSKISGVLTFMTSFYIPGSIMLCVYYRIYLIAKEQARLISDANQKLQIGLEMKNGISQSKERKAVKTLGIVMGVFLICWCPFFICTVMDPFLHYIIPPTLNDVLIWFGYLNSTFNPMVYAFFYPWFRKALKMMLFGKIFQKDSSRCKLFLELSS
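System: CHO RD-HGA16 cells bearing hTAAR1. Reagent: EC80 β-phenethylamine stimulus. Schedule: seeding 17-24 h prior, 75-min 37 °C, 30-min RT dye loading. Signal: Fluo-8 intracellular calcium dye fluorescence, real-time kinetic reads. Read-out: % inhibition from peak post-agonist over basal fluorescence ratio. Benchmarks: vehicle wells and EC80 agonist wells. Replicates: n of 1.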
OX1R antag-1: antagonists of human orexin 1 receptor (OX1R); OX1R-expressing cells, FRET antagonist read-out; inhibition, % at 6.6 µM; Orexin/Hypocretin receptor type 1 (Homo sapiens), O43613; 330,000 tested, 1.8% active; in the data active means inhibition mostly above about 38%, no sharp cut-off; inactive means mostly below about 40%;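 further: 0% = agonist challenge alone and 100% = reference antagonist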
TAAR1 ag: human TAAR1 agonists, primary screen, Fluo-8 calcium fluorescence, CHO RD-HGA16 cells | 360,000 tested, 0.99% active | Trace amine-associated receptor 1 (Homo sapiens), Q96RJ0 | activation, % at 3 µM | vehicle wells 0%, saturating PEA agonist 100%;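 active means activation above the mean activation of all test compounds in the run plus 3 SD, cut at about 38% in these data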
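Assay system: CHO-derived RD-HGA16 cells with stable Gα16 and human TAAR1; timing: 17-24 h seeding, 75 min 37 °C dye, 30 min RT; read-out: % activation from peak over basal fluorescence ratio, DMSO-to-PEA scaled; measured by: kinetic Fluo-8 calcium fluorescence; benchmarks: low control DMSO, high control PEA (EC100); doses: 3 µM single concentration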
CHO parental Ca: ATP-evoked calcium signal inhibitors, parental CHO, primary screen, counter-screen for OX1R antagonist project, cell-based, fluorescence, Fluo-8 calcium dye; inhibition, % at 5.6 µM; parental CHO-K1, ATP-induced calcium, Fluo-8 fluorescence; AID 463079, 2010; 330,000 tested, 0.63% active;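 active means inhibition above that plate's mean sample inhibition plus 3 SD, cut at about 26% in these data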;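 further: 0% = ATP-challenged DMSO wells and 100% = DMSO wells without ATP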
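Material: parental CHO cells / Compound: single nominal dose of 5.6 µM per compound / Signal: Fluo-8 fluorescence / Replicates: singlicate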
GalR3 antag: GalR3 antagonists in HEK293 cells, primary screen, cell-based, fluorescence readout | Galanin receptor type 3 (Homo sapiens), O60755 | inhibition, % at 3 µM | AID 651719, 2012 | HEK293 GalR3-CNG cAMP membrane potential fluorescence; galR3 body fused to GalR1 C-terminus | 360,000 tested, 0.44% active;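 active means inhibition above the screen-wide average plus 3 SD, cut at about 13% in these data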;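 further: forskolin and galanin both at EC90 stimulate the cells; cAMP rise reported by CNG channel membrane potential dye signal; 0% = forskolin plus galanin with DMSO and 100% = forskolin alone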
Target sequence (O60755 1-299 limits assumed): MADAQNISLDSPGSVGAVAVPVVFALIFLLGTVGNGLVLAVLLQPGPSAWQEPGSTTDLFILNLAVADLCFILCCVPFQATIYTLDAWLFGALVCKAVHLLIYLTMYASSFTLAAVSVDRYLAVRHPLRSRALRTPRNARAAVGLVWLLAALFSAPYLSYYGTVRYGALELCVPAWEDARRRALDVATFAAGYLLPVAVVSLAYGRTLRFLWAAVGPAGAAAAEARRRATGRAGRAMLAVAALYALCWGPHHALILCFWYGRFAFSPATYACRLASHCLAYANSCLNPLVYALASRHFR
OX1R antag-2: OX1R (HCRTR1) antagonists, primary screen, fluorescence, CHO/OX1R cells, Fluo-8 calcium, orexin A; Orexin/Hypocretin receptor type 1 (Homo sapiens), O43613; Fluo-8 calcium fluorescence; inhibition, % at 5 µM; 330,000 tested, 0.43% active; AID 434989, 2010;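 active means inhibition above its plate's threshold, mean inhibition of all tested compounds on the plate plus 3 SD, cut at about 37% in these data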;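 further: 0% = orexin A challenge wells and 100% = SB-334867-A antagonist wells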
nonsel antag count: nonselective antagonists in TAAR1 counter-screen cells, counter-screen for hTAAR1 antagonist project, cell-based, fluorescence, calcium | shares compounds with TAAR1 antag | counterscreen cell line, antagonist mode | inhibition, % at 3 µM | 2,400 tested, 77% active; in the data active means inhibition above about 22%;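 further: CHO-Ga16 host cells stimulated with ATP at an EC80 level; 0% = agonist EC80 plus vehicle and 100% = vehicle without agonist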
TAAR1 ant conf: human TAAR1 antagonists, retest of hits, confirmation, cell-based, fluorescence; inhibition, % at 3 µM; TAAR1-expressing cells, fluorescence antagonist read-out; 2,400 tested, 40% active; AID 651785, 2012; shares compounds with TAAR1 antag; in the data active means inhibition above about 49%;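 further: CHO-Ga16 host cells challenged with agonist PEA near its EC80; 0% = agonist at EC80 plus vehicle and 100% = vehicle with no agonist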
Ga16 ag counter: calcium activation in Ga16-expressing cells, counter-screen for TAAR1 antagonist project, cell-based, fluorescence; shares compounds with TAAR1 antag; agonist counterscreen; activation, % at 3 µM; 2,400 tested, 18% active; in the data active means activation above about 12%;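 further: 0% = vehicle wells and 100% = saturating stimulus response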
TAAR1 ag count: TAAR1 activation by candidate antagonists – cell-based, fluorescence, counter-screen for TAAR1 antagonist project | hTAAR1 cell line, agonist mode | activation, % at 3 µM | 2,400 tested, 2% active | shares compounds with TAAR1 antag; in the data active means activation above about 37%;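 further: CHO cells stably expressing TAAR1 with calcium dye readout; 0% = DMSO vehicle and 100% = full agonist response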
An asterisk follows results filed as active; nt = no result shown. Compounds with a hit are over-represented: about 4.2% of the library has one in this group of screens.

SMILES	TAAR1 antag	OX1R antag-1	TAAR1 ag	CHO parental Ca	GalR3 antag	OX1R antag-2	nonsel antag count	TAAR1 ant conf	Ga16 ag counter	TAAR1 ag count
CC1CCCCC12NC(=O)N(CC(=O)OCC(=O)Nc1ccc(F)cc1[N+](=O)[O-])C2=O (stereo not drawn)	76*	19	21	-9	-1	3	32*	53*	10	14
COC(=O)[C@]12CCCCC=C1N(Cc1ccc3c(c1)OCO3)C(=O)[C@H](CC(=O)N1CCSCC1)C2	67*	nt	12	nt	-5	nt	26*	48	9	14
CCN=C(Nc1ccc2c(c1)OCO2)SC1CC(=O)N(c2ccccc2F)C1=O (stereo not drawn)	22	44	8	-17	-1	-16	nt	nt	nt	nt
NC(=O)C1CCN(c2ncnc3c2c(-c2ccccc2)cn3-c2ccccc2)CC1	64*	13	8	-4	1	-19	25*	41	9	8
COc1ccccc1N(Cc1ccccc1)S(=O)(=O)c1cccc(C(=O)Nc2ccccn2)c1	75*	33	0	-21	-2	-11	17	39	5	9
COc1ccccc1NC(=O)Nc1nc(CC(=O)NCc2c(F)cccc2F)cs1	58*	24	11	-30	-3	-20	29*	45	10	11
O=c1[nH]cnc2ccccc12	-23	9	5	-2	-4	-1	nt	nt	nt	nt
CCN(CC(=O)Nc1c(F)cccc1F)C(=O)C1CCN(c2ncnc3sc(C)c(C)c23)CC1	58*	25	13	-34	-5	-27	23*	39	8	5
Cc1nn(-c2ccccc2)c(Cl)c1C(=O)N1CCN(c2ncnc3c2cnn3-c2ccccc2)CC1	78*	83*	21	78*	-4	51*	52*	63*	13*	11
COc1ccc(CC(=O)NCC(=O)N/N=C(/C)c2ccco2)cc1	6	9	4	-10	-3	-10	nt	nt	nt	nt
CCOC(=O)C(Cc1ccccc1)NC(C)=O (stereo not drawn)	-3	14	14	-2	-5	2	nt	nt	nt	nt
O=C(CN1C(=O)c2cccnc2Oc2ccc(Cl)cc21)NCCCc1ccccc1	84*	28	8	-17	-8	-21	32*	56*	9	9
O=C(CCCCCN1C(=O)[C@@H]2Cc3ccccc3CN2C1=O)Nc1cccc(F)c1	67*	12	8	-10	-7	-33	42*	60*	13*	10
CCOC(=O)/C=c1\s/c(=C\c2ccc(C)cc2)c(=O)n1CC(=O)NCc1ccco1	-11	12	0	-3	-1	-13	nt	nt	nt	nt
O=C(N/N=C/c1cccc(OC(=O)c2cccc(Br)c2)c1)c1ccncc1	58*	6	13	-19	-3	-13	26*	48	15*	27
OC[C@@H]1CN(Cc2cccc(C(F)(F)F)c2)C[C@H](n2cnc3c(NCc4ccco4)ncnc32)O1	74*	nt	17	nt	-6	nt	23*	39	11	11
Cc1ccc(NC(=O)NNS(=O)(=O)c2ccc(Br)cc2)cc1	2	17	8	-15	-5	-9	nt	nt	nt	nt
Cc1ccc(OCC(=O)NNC(=O)C2CCN(c3ncnc4sc(C)c(C)c34)CC2)cc1	50*	25	8	-16	1	-35	26*	27	11	22
O=C(NCCc1ccccc1)c1n[nH]c(=O)c2ccccc12	-9	16	6	-6	-4	-16	nt	nt	nt	nt
CO[C@H]1CC[C@@]2(C)[C@@H](CC[C@@H]3[C@@H]2CC[C@@]2(C)[C@H]3C[C@H](C(=O)N[C@@H](CCCN=C(N)N)C(=O)NCC(=O)N[C@@H](CC(=O)O)C(N)=O)O[C@]23CCCO3)C1	nt	5	nt	3	nt	-6	nt	nt	nt	nt
c1ccc(COc2cccc(-c3cc4nc(NCCc5ccncc5)ccn4n3)c2)cc1	71*	nt	12	nt	-4	nt	38*	51*	9	17
CCCn1c(SC(C)C(=O)NC2CCCC2)n[nH]c1=O (stereo not drawn)	-31	nt	6	nt	-2	nt	nt	nt	nt	nt
COc1ccc(NC(=S)Nc2nc(CC(=O)Nc3ccccc3OC)cs2)cc1	43	10	16	6	-3	-1	nt	nt	nt	nt
O=C(O)Cc1ccc(NC(=O)CCN2C(=O)c3ccc([N+](=O)[O-])cc3C2=O)cc1	14	nt	-1	nt	-5	nt	nt	nt	nt	nt
Cc1cc(-c2ccc(S(=O)(=O)N(C)Cc3ccccc3)cc2)on1	65*	29	9	38*	1	0	26*	51*	10	17
SMILES	TAAR1 antag	OX1R antag-1	TAAR1 ag	CHO parental Ca	GalR3 antag	OX1R antag-2	nonsel antag count	TAAR1 ant conf	Ga16 ag counter	TAAR1 ag count
COc1cccc(N2C(=O)CN(Cc3ccc(OC)c(OC)c3)C2=S)c1	11	19	2	-9	-1	-14	nt	nt	nt	nt
CCC(=O)N1Cc2cc(C(=O)Nc3nccs3)nc(-c3cccc(-c4ccccc4OC)c3)c2[C@@H]1CCO	73*	nt	11	nt	-1	nt	29*	46	8	6
CN(C)S(=O)(=O)N1CCC(Oc2cccc(C(=O)NCCC3=CCCCC3)c2)CC1	81*	37	13	1	0	-7	43*	60*	13*	8
CCCCCc1c(C)nc(N2CCc3ccccc32)[nH]c1=O	-13	nt	-1	nt	0	nt	nt	nt	nt	nt
CCCN(CC(=O)Nc1cc(C)on1)CC(=O)Nc1ccc(F)c(F)c1F	-20	8	5	1	-9	-15	nt	nt	nt	nt
CC(Sc1ccc(S(=O)(=O)N2CCOCC2)cn1)C(=O)Nc1ccc(Cl)cc1Cl (stereo not drawn)	15	4	7	-17	-7	-14	nt	nt	nt	nt
N=c1c2c(ncn1Cc1ccco1)Oc1c(ccc3ccccc13)C2c1ccccc1 (stereo not drawn)	58*	21	0	-20	-7	-29	14	14	6	35
